Screening results: PubChem, several laboratories
Platelet DG rel – modulates dense granule release in human platelets; AID 1663; inhibition, %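 (compounds screened at 7.5 µM in platelet-rich plasma)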; human platelet-rich plasma, SFLLRN dense granule ATP release, luminescence; actives 0.22% (n = 300,000);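 active means mean replicate score, as percent of positive control, at or above 50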
TRPC6 inhibitor – blocks the mouse TRPC6 cation channel; HEK293-TRPC6, membrane potential dye, ACh-evoked depolarization; hits give low values; actives 1.1% (n = 310,000); AID 2553; B-score at 10 µM;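 active means B-score under library mean minus 3 SD, initial fluorescence not abnormally high, positive integrated signal ratio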;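 further: B-score derived from integrated fluorescence ratio over the kinetic read; more negative B-score means stronger inhibition of depolarization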
TRPC4 block – inhibitors of mouse TRPC4 channel; HEK293 TRPC4beta/mu-opioid, DAMGO-evoked Fluo4 calcium flux; hits give low values; B-score at 10 µM; actives 0.39% (n = 300,000); AID 2247;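 active means B-score over 3 SD under the library average, no early fluorescence shift, positive overall ratio signal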
Target sequence (Q9QUQ5 whole entry, looked up): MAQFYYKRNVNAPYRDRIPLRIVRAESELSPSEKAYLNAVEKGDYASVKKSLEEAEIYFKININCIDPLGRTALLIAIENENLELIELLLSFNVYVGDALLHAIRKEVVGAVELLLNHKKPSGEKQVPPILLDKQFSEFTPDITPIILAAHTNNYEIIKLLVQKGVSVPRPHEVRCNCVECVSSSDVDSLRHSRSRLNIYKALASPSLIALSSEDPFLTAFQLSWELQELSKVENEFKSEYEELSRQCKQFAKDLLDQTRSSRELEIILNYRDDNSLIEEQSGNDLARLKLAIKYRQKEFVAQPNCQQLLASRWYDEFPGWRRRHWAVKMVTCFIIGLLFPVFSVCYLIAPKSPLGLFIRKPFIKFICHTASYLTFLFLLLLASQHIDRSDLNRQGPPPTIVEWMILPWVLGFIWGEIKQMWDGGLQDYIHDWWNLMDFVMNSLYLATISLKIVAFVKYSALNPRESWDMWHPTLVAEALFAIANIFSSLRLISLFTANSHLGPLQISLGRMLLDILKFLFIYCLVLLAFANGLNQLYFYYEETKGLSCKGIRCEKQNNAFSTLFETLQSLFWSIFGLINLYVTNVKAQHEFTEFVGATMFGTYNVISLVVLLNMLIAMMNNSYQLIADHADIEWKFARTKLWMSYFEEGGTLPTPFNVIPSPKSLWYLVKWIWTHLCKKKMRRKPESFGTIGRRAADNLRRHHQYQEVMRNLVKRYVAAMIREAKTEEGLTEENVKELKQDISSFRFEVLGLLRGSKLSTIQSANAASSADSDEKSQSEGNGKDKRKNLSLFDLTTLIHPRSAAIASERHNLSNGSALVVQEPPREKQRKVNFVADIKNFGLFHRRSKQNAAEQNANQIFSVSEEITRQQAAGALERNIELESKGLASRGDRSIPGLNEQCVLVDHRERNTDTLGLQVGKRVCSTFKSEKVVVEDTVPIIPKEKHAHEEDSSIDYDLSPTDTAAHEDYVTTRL
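Test system – stable TRPC4beta/mu-opioid receptor HEK293 cells · Probe or stimulus – DAMGO, a submaximal dose followed by a maximal one · Dosing – one concentration per compound · Signal – Fluo4 calcium fluorescence by kinetic imaging, 5 s 1 Hz baseline · Evaluation – per-well B score of integrated baseline-normalized Fluo4 ratio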
TRPC4 agonist – activators of mouse TRPC4 channel; Q9QUQ5; HEK293 TRPC4beta/mu-opioid, Fluo4 calcium fluorescence; hits give high values; B-score at 10 µM; actives 0.49% (n = 310,000);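 active means B-score above 5 SD of library B-scores, and initial fluorescence ratio not above library mean plus 5 SD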;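 further: positive B-score marks a calcium rise read as TRPC4 activation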
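Assay system: HEK293 cells stably co-expressing mouse TRPC4beta and mu-opioid receptor / Timing: Fluo4 dye loading 45 min at room temperature, 110 s recording / Signal: Fluo4 calcium-sensitive dye fluorescence, kinetic, 1 Hz baseline / Read-out: integrated baseline-normalised fluorescence ratio, converted to per-well B score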
TRPC4 PAM – TRPC4 (mouse) allosteric potentiation | Q9QUQ5 | HEK293 TRPC4beta/mu-opioid, DAMGO EC20, Fluo-4 Ca2+ flux; hits give high values | B-score at 10 µM | actives 0.42% (n = 310,000) | AID 2227;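 active means B-score of calcium response area above 5 SD of library B-scores, with initial fluorescence ratio within 5 SD of library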;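 further: B-score of integrated fluorescence ratio over time as area under calcium response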
TRPC6 act – activators of mouse TRPC6 channel; actives 0.13% (n = 310,000); B-score at 10 µM; AID 2550; Q61143; HEK293-TRPC6 membrane potential dye fluorescence; hits give high values;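 active means B-score of the integrated fluorescence ratio above library mean plus 3 SD, and starting fluorescence ratio within library mean plus 5 SD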;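 further: higher score means more depolarization so channel activation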
The depositor's hits bear a star; i = inactive; . = no result given. Compounds with a hit are over-represented: about 2.5% of the library has one in this group of screens.

SMILES | Platelet DG rel | TRPC6 inhibitor | TRPC4 block | TRPC4 agonist | TRPC4 PAM | TRPC6 act
ClCCN1CCN(c2ccnc3cc(Cl)ccc23)CC1 | 7 | i | i | i | i | i
CCOC(=O)C1(c2ccccc2)CCN(CCC(=O)Nc2ccccc2OC)CC1 | -1 | i | i | 50* | i | i
Cc1ccc(-c2cc(-c3ccc(C)cc3)[n+](-c3ccc(C(=O)[O-])cc3)c(-c3ccc(C)cc3)c2)cc1 | -4 | i | i | 60* | i | i
COc1cc(/C=N/NC(=O)Cn2c([N+](=O)[O-])cnc2C)ccc1OC(=O)N(C)C | -2 | i | i | i | i | i
CCN(CC)P(=O)(/C=C(\Cl)c1ccccc1)/C=C(\Cl)c1ccccc1 | -11 | i | i | i | 17* | i
Cc1ccc(C(O)(c2ccc(C)c(C)c2)C2CN3CCC2CC3)cc1C (configuration not stated) | -1 | i | i | i | i | i
C=C1CC[C@@]2(O)[C@H]3Cc4ccc(O)c5c4[C@@]2(CCN3CC2CC2)[C@H]1O5 | 3 | i | i | i | i | i
CCOc1c(Cl)cc(CNC(C)C(O)c2ccccc2)cc1OC (configuration not stated) | -3 | i | -6* | i | i | i
CC(C)CC(NC(=O)CCCNC(=O)CCC(=O)OC1O[C@H]2OC3(C)CC[C@H]4[C@H](C)CCC(C1C)C24OO3)C(=O)O (some centres not stated) | . | i | i | i | i | i
CC(C)CN1CCN(Cc2cccc3c2OCO3)CC1CCO (configuration not stated) | 2 | i | i | i | i | i
COc1ccccc1N1C(=O)NC(=O)C2(Cc3cc(C)ccc3N(C)C2)C1=O (configuration not stated) | 8 | i | i | i | i | i
CCN(CC)C1=NC(=[N+](CC)CC)c2ccccc21 | 5 | i | i | i | i | i
CCOC(=O)C1CCN(/C=C2\C(=O)NC(=S)N(CC)C2=O)CC1 | 10 | i | i | i | i | i
CN(C)c1ccc(-[n+]2c(-c3ccccc3)cc(-c3ccccc3)cc2-c2ccccc2)cc1 | 1 | i | i | i | 11* | i
Cc1ccsc1C(=O)C1CCCN(Cc2ccccc2O)C1 (configuration not stated) | 4 | i | -6* | i | i | i
C=CCN1CC[C@]23c4c5ccc(O)c4O[C@H]2/C(=N/NC(=O)c2ccccc2)CC[C@@]3(O)[C@H]1C5 | 2 | i | i | 49* | i | i
CCCCn1c(NC(=O)c2ccc(Br)o2)c(C(=O)OCC)c2nc3ccccc3nc21 | -2 | i | i | i | i | 15*
CCOC(=O)C1(CCc2ccccc2)CCN(Cc2ccc(NC(C)=O)cc2)CC1 | -3 | i | i | 104* | i | i
C[C@@H](N)Cc1cnc[nH]1 | -12 | i | i | 197* | i | i
NC(=O)CSc1nnc([C@@H](N)Cc2c[nH]c3ccccc23)o1 | -5 | i | i | i | i | i
O=c1c2ccccc2nc(-c2ccco2)n1-c1ccc(Br)cc1 | -3 | i | i | i | i | i
C#C[C@]1(O)CCC2C3CCC4=C/C(=N/OCC(=O)NC(C)C(=O)NC(CCSC)C(=O)O)CC[C@]4(C)C3CC[C@@]21C (some centres not stated) | -6 | i | i | i | i | i
CN(CCOc1ccc(C=C2C(=O)NC(=O)NC2=O)cc1)c1ccccn1 | 5 | i | -6* | 46* | i | i
CCN(CC)c1ccc(CNCCc2ccc(F)cc2)cc1 | 4 | i | i | 51* | i | i
CC(N)Cc1c[nH]c2c1ccc1ccccc12 (configuration not stated) | 2 | i | i | 92* | i | i
CCCS(=O)(=O)N1CCCC(C(=O)N2CCC3(CC2)OCCO3)C1 (configuration not stated) | 1 | i | i | i | i | i
